Screening data from PubChem BioAssay.
Lipid droplet – modulators of hepatic lipid droplet formation | AID 1656 | inhibition, % at 6.5 µM | 240,000 tested, 0.4% active | AML12 mouse hepatocytes, oleate lipid droplets, BODIPY imaging;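 active means lipid droplet intensity inhibited by at least 50%, with more than 500 cells counted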
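Material: mouse AML12 hepatocyte cell line, fixed after treatment; Timing: compound with oleate, overnight; Technique: high-content imaging of BODIPY-stained droplets and DAPI nuclei; Probe or stimulus: oleate, 100 µM final; Dosing: compound at 6.5 µM only.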
GASC-1 inh – human JMJD2C demethylase inhibition; Q9H3R0; GST-JMJD2C(1-420) H3K9me3 demethylation, DELFIA europium; inhibition, % at 2.35 µM; 330,000 tested, 0.069% active; AID 2099;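 active means more than half of a compound's replicate wells show inhibition beyond 50%, single wells judged on their own value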;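 further: signal counts dimethyl H3K9 product captured on neutravidin plate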
Target sequence (Q9H3R0 1-420 limits assumed): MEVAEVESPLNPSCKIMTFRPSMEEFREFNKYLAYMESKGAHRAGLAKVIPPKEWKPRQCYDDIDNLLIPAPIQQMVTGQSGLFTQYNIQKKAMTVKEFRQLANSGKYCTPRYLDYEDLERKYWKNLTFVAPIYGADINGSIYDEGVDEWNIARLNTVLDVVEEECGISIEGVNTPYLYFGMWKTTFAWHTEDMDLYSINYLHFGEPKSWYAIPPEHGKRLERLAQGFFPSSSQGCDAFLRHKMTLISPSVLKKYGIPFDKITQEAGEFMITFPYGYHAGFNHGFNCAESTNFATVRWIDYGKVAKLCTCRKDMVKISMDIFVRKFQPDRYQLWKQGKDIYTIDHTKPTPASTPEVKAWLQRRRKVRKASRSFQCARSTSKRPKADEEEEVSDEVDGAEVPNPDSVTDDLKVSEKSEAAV
GRIN3A LBD mod – modulates the human NR3A ligand-binding domain; NR3A LBD differential scanning fluorimetry, Tm shift; 0% = protein alone, 100% = glycine-bound protein; Tm shift relative to glycine control, % at 25 µM; 340,000 tested, 2.5% active; AID 1259313;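 active means melting temperature shift of at least 10% of the positive control shift, at one fixed dose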
aDG glyco act – alpha-DG glycosylation activation; Pro5-aDG cells, alpha-DG glycosylation AlphaScreen (IIH6); 0% Pro5, 100% B10-LARGE cell signal; activation, % at 10 µM; 360,000 tested, 0.22% active; AID 624168;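 active means activation of at least 8% versus controls, or a plate z-score of at least 8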;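 further: Pro5 are CHO cells carrying HIG-tagged alpha-DG that lacks glycosylation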
GC-A act – GC-A (human) enzyme activation; 370,000 tested, 0.14% active; activation, % at 10 µM; HEK293 GC-A cells, cGMP TR-FRET, EC30 ANP; 0% at EC30 ANP, 100% saturating ANP; in the data active means activation above about 40%
GC-B act – GC-B (human) receptor activation; P20594; HEK293-GC-B cells, CNP EC30, cGMP TR-FRET; 0% at EC30 CNP, 100% saturating CNP; activation, % at 10 µM; 370,000 tested, 0.11% active; AID 1920062;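 active means activation at 10 µM reaching about 35% in either raw or pattern-adjusted values, limit read from the data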
A number is an active result. Rows were chosen to be rich in hits. Some 3% of all compounds tested hit in one or more screens of this group.

`O=C(Nc1ccc(C2SCCS2)cc1)c1ccccc1` gave Lipid droplet inactive, GASC-1 inh inactive, GRIN3A LBD mod 15, aDG glyco act inactive, GC-A act inactive and GC-B act inactive.
`COc1ccc(-c2ccc3c(c2)S(=O)(=O)c2cccc(C(=O)NC4CC4)c2C3=O)cc1OC` gave GASC-1 inh inactive, GRIN3A LBD mod inactive, aDG glyco act inactive, GC-A act inactive and GC-B act inactive.
C=CCN1C(=O)c2n[nH]c(COC)c2C1c1ccc(C)cc1 (stereo unspecified) was read as GC-A act inactive and GC-B act inactive.
For COCCN=C1Sc2ccccc2[C@@H]2C[C@H]3[C@H](CON3C)CN12 the results were GC-A act inactive and GC-B act inactive.
COc1ccc(Nc2nc(-c3ccccc3)c(C(=O)Nc3cccnc3)s2)cc1 was read as Lipid droplet inactive, GASC-1 inh inactive, GRIN3A LBD mod 19, aDG glyco act inactive, GC-A act inactive and GC-B act inactive.
`Clc1nssc1=Nc1nncs1` gave GASC-1 inh inactive, GRIN3A LBD mod 25, aDG glyco act inactive, GC-A act inactive and GC-B act inactive.
Screening COc1ccc(C2CC(=O)C(c3cccc(F)c3)=CN2Cc2ccccc2)cc1 (stereo unspecified) returned GC-A act inactive and GC-B act inactive.
`COC(=O)c1ccc(NC(=S)NCCc2ccc(OC)cc2)cc1` gave Lipid droplet inactive, GASC-1 inh inactive, GRIN3A LBD mod inactive, aDG glyco act inactive, GC-A act inactive and GC-B act inactive.
Screening O=C(NCc1ccccc1)OCCN1C(=O)CCC12CCC(c1ccc(Cl)cc1)CC2 (stereo unspecified) returned GC-A act inactive and GC-B act inactive.
For COc1ccc(C(C(=O)N(C)C2CCCC2)N(Cc2ccc(F)cc2)C(=O)c2cc(C)on2)cc1OC (stereo unspecified) the results were GC-A act inactive and GC-B act inactive.
Cc1ccnc(Nc2nc(-c3ccc(O)cc3O)cs2)c1 was read as Lipid droplet inactive, GASC-1 inh inactive, GRIN3A LBD mod 40, aDG glyco act inactive, GC-A act inactive and GC-B act inactive.
CN(CC(=O)Nc1ccc(Cl)c(C(F)(F)F)c1)C(=O)Cc1c[nH]c2ccccc12 was read as GASC-1 inh inactive, GRIN3A LBD mod 12, aDG glyco act inactive, GC-A act inactive and GC-B act inactive.
Screening C[C@@H]1ON(C)[C@H]2C[C@H]3c4[nH]c5c(-c6ccc7c(c6)OCO7)cccc5c4CCN3C[C@@H]12 returned GC-A act inactive and GC-B act inactive.
For COCCCN(C(=O)CSc1nc2ccccc2c(=O)n1C)c1c(N)n(Cc2ccccc2)c(=O)[nH]c1=O the results were GRIN3A LBD mod inactive, aDG glyco act inactive, GC-A act inactive and GC-B act inactive.
CN(C)c1cccc(-c2cnc(N3CCC(C(N)=O)CC3)nc2)c1 was read as GC-A act inactive and GC-B act inactive.
For O=C1CCc2cc(NS(=O)(=O)c3cc(F)ccc3F)cc3c2N1CC3 the results were GASC-1 inh inactive, GRIN3A LBD mod inactive, aDG glyco act inactive, GC-A act inactive and GC-B act inactive.
`COc1ccc(OCC(=O)O/N=C(\N)Cc2ccc(Cl)cc2)cc1` gave GASC-1 inh inactive, GRIN3A LBD mod 14.6, aDG glyco act inactive, GC-A act inactive and GC-B act inactive.
`COc1ccc(NC(=O)c2n[nH]c(=O)c3ccccc23)cc1S(=O)(=O)N1CCCCC1` gave Lipid droplet inactive, GASC-1 inh inactive, GRIN3A LBD mod 25.5, aDG glyco act inactive, GC-A act inactive and GC-B act inactive.
For CCOC(=O)c1cnc2ccc(OC)cc2c1NCc1ccccc1 the results were Lipid droplet inactive, GASC-1 inh inactive, GRIN3A LBD mod inactive, aDG glyco act inactive, GC-A act inactive and GC-B act inactive.
Screening CCn1c(=O)c(C(=O)NCCc2ccc(Cl)cc2)c(O)c2ccccc21 returned Lipid droplet inactive, GASC-1 inh 60, GRIN3A LBD mod inactive, aDG glyco act inactive, GC-A act inactive and GC-B act inactive.
